CSN deneddyl inh = inhibitors of human CSN-mediated cullin deneddylation; inhibition, % at 12.5 µM; 0.38% of 360,000 active; Q92905; Purified CSN, SCF-Nedd8-OG deneddylation, fluorescence polarization;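 active = pattern-corrected inhibition above about 35%, with an unprinted fluorescence ratio check between 0.5 and 1.5, limit read from the data, passing the limit was not always enough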;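 also: 0% = enzyme with substrate and 100% = substrate without enzyme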
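Schedule: reaction 90 min, room temperature / Assay system: HEK293T-derived human Csn5 enzyme / Input: Csn5 at 0.24 nM final / Measure: inhibition of Csn5 cleavage, % / Control set: substrate-only high control, full reaction low control / Technique: fluorescence polarization of the substrate / Buffer or medium: Tris/NaCl/DTT buffer, pH 7.5 / Reagent: SCFSkp2-Nedd8OG substrate at 10 nM final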
ATG4B inh = blocks human ATG4B protease cleavage of LC3 substrate. 0.51% of 340,000 active. Q9Y4P1. ATG4B cleavage of LC3-PLA2, NBD-HPC fluorescence, 1 h. inhibition, % at 8.33 µM; in the data active = inhibition above about 40%
rCAG binder = molecules binding r(CAG) RNA repeats. r(CAG) RNA repeat, TO-PRO-1 dye displacement fluorescence. inhibition, % at 3 µM. 1.3% of 370,000 active. AID 651821;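 active = inhibition above the plate cutoff, the mean of all test compounds on that plate plus 3 SD, cut at about 35% in these data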;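 also: 0% = DMSO alone and 100% = 100 µM mitoxantrone as full dye displacement; higher means more dye released from RNA so lower well fluorescence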
MBD2 inh = inhibitors of human MBD2 binding to methylated oligonucleotide; inhibition, % at 4.4 µM; Q9UBB5; 0.31% of 370,000 active; TR-FRET; in the data active = inhibition above about 13%
UHRF1 MBD2 ctr = blocks human UHRF1 binding to methylated DNA; 0.75% of 370,000 active; inhibition, % at 4.4 µM; UHRF1 binding to methylated oligo, TR-FRET; in the data active = inhibition above about 21%;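 also: UHRF1 SRA domain binding a hemimethylated CpG hairpin DNA probe; 0% = median of test compound wells and 100% = reference inhibitor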
Target sequence (Q96T88 whole entry, looked up, the tested form may be a part): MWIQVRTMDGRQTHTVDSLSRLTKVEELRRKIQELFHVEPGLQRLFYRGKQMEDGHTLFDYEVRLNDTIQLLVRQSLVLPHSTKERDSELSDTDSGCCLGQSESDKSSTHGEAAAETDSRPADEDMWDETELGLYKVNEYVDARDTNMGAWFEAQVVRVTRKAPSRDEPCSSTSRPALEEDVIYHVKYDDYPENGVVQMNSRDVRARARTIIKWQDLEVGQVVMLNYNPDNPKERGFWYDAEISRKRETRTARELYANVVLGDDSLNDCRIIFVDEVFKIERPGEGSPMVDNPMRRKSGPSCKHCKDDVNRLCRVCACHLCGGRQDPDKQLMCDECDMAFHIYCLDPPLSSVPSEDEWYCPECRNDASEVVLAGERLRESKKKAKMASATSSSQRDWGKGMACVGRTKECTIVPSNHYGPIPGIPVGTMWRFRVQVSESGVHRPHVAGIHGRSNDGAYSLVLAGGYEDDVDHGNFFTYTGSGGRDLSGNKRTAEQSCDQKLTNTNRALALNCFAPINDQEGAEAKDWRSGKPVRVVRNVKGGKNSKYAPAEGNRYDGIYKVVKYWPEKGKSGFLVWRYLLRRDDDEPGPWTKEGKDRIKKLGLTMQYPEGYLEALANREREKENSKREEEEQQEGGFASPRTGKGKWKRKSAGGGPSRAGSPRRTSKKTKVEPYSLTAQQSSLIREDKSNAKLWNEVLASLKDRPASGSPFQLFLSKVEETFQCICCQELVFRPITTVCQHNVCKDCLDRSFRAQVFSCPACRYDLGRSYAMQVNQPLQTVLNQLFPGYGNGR
LEDGF integ inh = blocks HIV-1 LEDGF/p75-dependent DNA integration; AID 743269; inhibition, % at 3.7 µM; 0.64% of 370,000 active; TR-FRET IN-LEDGF/p75 DNA integration, Eu/Cy5;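 active = inhibition above the screen-wide mean plus 3 SD, cut at about 13% in these data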;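 also: signal is the Cy5 over europium emission ratio at 671 and 618 nm; 0% = plate median of compound wells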
An asterisk follows results filed as active; nt = no result given; + = active, no number. Compounds with a hit are over-represented: about 3.1% of the library has one in this group of screens.

SMILES	CSN deneddyl inh	ATG4B inh	rCAG binder	MBD2 inh	UHRF1 MBD2 ctr	LEDGF integ inh
C=CC[C@H]1c2ccccc2[C@H]2N3N=Cc4ccccc4[C@H]3[C@H](CCc3ccccc3)C(=O)N2N1C(=O)c1ccccc1	nt	nt	10.7	-5.3	3.8	4.1
C/C(=N/NC(=O)CSc1nnc(-c2ccccc2)n1-c1ccc(Cl)cc1)c1cccc(O)c1	nt	nt	2.7	-3.7	-0.5	1.9
C=CC[C@@H]1NN2C(=O)[C@@H](CCc3ccccc3)[C@@H]3c4ccccc4C=NN3[C@@H]2c2ccccc21	nt	nt	6.7	4.5	83.5*	2.3
CCn1cc(C2C(C(=O)Nc3cc(C)ccn3)=C(C)NC3=C2C(=O)CC(C)(C)C3)c(C)n1 (stereo unspecified)	1.0	9.4	-3.0	12.9	26.0*	-2.5
O=C(CC1S/C(=N/N=C/c2cccs2)NC1=O)Nc1ccc(Cl)cc1 (stereo unspecified)	-1.8	22.1	24.0	-0.1	-0.8	0.3
O=C(Nc1ccccc1N1CCOCC1)c1ccc(F)c(S(=O)(=O)N2CCOCC2)c1	1.6	5.1	0.7	-3.1	-1.7	1.7
C[C@H]1c2cccc(O)c2C(=O)C2C(=O)C3(O)C(=O)C(C(N)=O)C(=O)[C@@H](N(C)C)[C@@H]3[C@@H](O)[C@@H]21 (stereo partly specified)	2.0	36.6	8.8	-3.1	0.6	7.9
Cc1cccc(C)c1NC(=O)[C@@H]1CC(=O)O[C@@H]1c1ccccc1	nt	nt	0.0	-2.8	0.1	-3.4
CN1C(=O)c2cc(NC(=O)Nc3ccccc3)ccc2OC[C@H]2O[C@@H](CC(=O)NC3Cc4ccccc4C3)CC[C@@H]21	nt	nt	10.4	10.1	4.6	3.7
CC(=O)Nc1ccc(S(=O)(=O)/N=C2\C(=O)c3ccccc3C([O-])=C2n2cc[n+](-c3ccccn3)c2)cc1	3.4	-1.8	8.9	-4.1	43.5*	5.0
O=C(O)C(Cc1ccccc1)N1C(=O)c2ccccc2C1=O (stereo unspecified)	-7.3	-9.7	1.1	-3.2	-2.4	0.2
COc1ccccc1-c1nc(S(=O)(=O)c2ccccc2)c(N2CCCCC2)o1	-2.8	9.0	6.7	7.6	3.3	0.7
CC(=O)c1cnc2cc(-c3ccc(C)cc3)nn2c1C	2.1	-5.1	-0.6	4.0	-2.5	-0.8
COc1ccc(N=C2S/C(=C\c3ccc(OCC(=O)O)cc3)C(=O)N2CCc2c[nH]c3ccccc23)cc1	35.6*	26.5	68.4*	-1.2	-0.7	2.5
Cc1ccc(-c2c(NC(=O)c3cccc(C)c3)nc3ncccn23)cc1	nt	nt	5.1	0.1	-2.7	-2.3
CC(OC(=O)Cc1c[nH]c2ccccc12)C(=O)NC1CCCCC1C (stereo unspecified)	-0.8	-65.7	-1.8	7.7	23.0*	0.8
O=C(c1ccc(=O)oc1)N1CCCc2ccccc21	33.5	5.5	21.5	4.0	16.6	21.5*
CCOC(=O)c1c(C)c2c(=O)[nH]cnc2n1-c1ccccc1	-2.7	5.2	-6.0	0.9	2.8	-5.8
Cc1ccc(-n2c(SCC(=O)Nc3ccc4c(c3)OCCO4)nnc2-c2cnccn2)cc1	nt	nt	2.3	0.6	-1.9	1.3
COc1ccc(S(=O)(=O)N2CCN(C(=O)CSc3nc4ccccc4nc3N3CCCCC3)CC2)cc1	nt	nt	9.2	-6.5	0.2	3.0
CCCCc1nc(Cl)c(C#N)c2c1CCCC2	4.8	0.3	-3.2	0.1	38.0*	-3.0
O=Cc1cccc(OCc2cn(CC(=O)c3ccc(O)cc3)nn2)c1	3.7	nt	1.9	12.2	23.9*	3.4
COc1ccc(/C=N/NC(=O)c2cccnc2)cc1COc1ccc([N+](=O)[O-])c(C)c1	1.7	1.7	11.0	-3.8	-2.9	1.8
O=C(NCc1cccnc1)c1ccc(Cl)c(Cl)c1	-2.0	-4.9	0.9	5.4	36.9*	-1.4
Cc1nc2ccc(C(=O)N3c4ccccc4CC3C)cc2s1 (stereo unspecified)	-4.1	2.6	-4.0	5.4	23.2*	-1.9
SMILES	CSN deneddyl inh	ATG4B inh	rCAG binder	MBD2 inh	UHRF1 MBD2 ctr	LEDGF integ inh
CC1(C)CC(=O)C=C(Nc2ccccc2NC(=O)c2cccc(F)c2F)C1	nt	nt	-0.5	1.3	-2.0	-1.3
CCN(CC)C(=O)c1ccc2c(=O)n(Cc3ccc4c(c3)OCO4)c(=S)[nH]c2c1	1.8	-5.3	-2.2	5.4	1.5	-2.3
Cc1ccc(-c2nc3c4ccccc4ccn3c2Cc2cccc(F)c2)cc1	nt	nt	7.3	4.6	9.1	0.1
O=C(Cn1cc(COc2c(Br)cc(F)cc2Br)nn1)c1ccc(O)cc1	-2.2	1.2	12.1	13.0	21.3*	2.7
Brc1ccc(-c2nc3ccc(Br)cn3c2Cc2ccccc2)cc1	2.5	nt	19.3	7.8	20.9*	-1.1
COc1ccc(-c2nc3c(C)cc(Br)cn3c2Cc2cccc(Cl)c2)cc1OC	7.6	nt	12.9	7.3	21.6*	-2.6
Cc1ccc2nc(SCC(=O)NC3CCS(=O)(=O)C3)[nH]c2c1 (stereo unspecified)	-0.1	-3.9	0.5	-0.4	2.4	3.1
O=C(CCNC(=O)c1ccc(Br)cc1)Nc1cccc(S(=O)(=O)N2CCCCCC2)c1	-7.0	-4.5	1.1	1.7	0.5	-1.2
O=S1(=O)c2ccc(N3CCC[C@H]3CO)cc2O[C@H]2CCN1C2	nt	nt	4.7	-0.1	-2.6	-1.8
COc1ccc(O)c(C(=O)c2coc(=N)c(C(=O)Nc3ccc(SC(F)F)cc3)c2)c1	55.8*	4.6	9.6	-4.8	-4.2	-4.1
O=C(N/N=C/c1cccc([N+](=O)[O-])c1O)C(O)(c1ccccc1)c1ccccc1	1.4	2.6	20.4	-9.6	-4.4	-7.4
O=C1C(NS(=O)(=O)c2cccs2)=C(N2CCN(c3cccc(C(F)(F)F)c3)CC2)C(=O)c2ccccc21	2.4	63.7*	25.9	-8.7	-7.7	1.9
N/C(Cc1ccc(Cl)cc1Cl)=N\OC(=O)Cc1cccs1	-1.1	7.6	-4.0	3.0	57.5*	-5.8
Cc1cc(C)c(C(=O)OCC(=O)Nc2cccc(S(=O)(=O)N3CCCCC3)c2)c(C)c1	+	-17.5	12.8	-5.2	0.5	-0.1
Cc1cc(C)c(N=Cc2c(O)n(-c3nccs3)c(=O)c3ccccc23)c(C)c1	-3.5	24.5	10.0	5.6	27.3*	-0.2
Cc1cc(N=Nc2ccccc2C(=O)O)c(C)c(C)c1O	18.9	13.4	49.7*	-11.7	-9.9	-0.8
O=C(NCc1cccnc1)C(=O)Nc1ccc([N+](=O)[O-])cc1	-1.6	-5.2	-2.4	1.4	21.9*	1.1
O=C(O)c1cc(N/N=C/c2cccc3ccccc23)ccc1Cl	-3.0	13.7	12.5	-1.1	1.2	-1.4
Cn1cc(S(=O)(=O)Oc2ccccc2)c(=O)n(C)c1=O	-4.7	4.9	-1.7	4.1	28.3*	-5.6
Cc1cc(NC(=O)/C(C#N)=C\c2ccc(-c3ccc(SC(F)F)cc3)o2)n(-c2ccccc2)n1	81.1*	1.2	8.5	-1.0	0.9	1.9
C=CCn1c(SCC(N)=O)nnc1-c1ccc(C)cc1	nt	nt	1.0	-1.6	-0.9	-2.4
